Activity calls are given as the source filed them. The rule behind the calls is not given here.
Columns and labels:
[1] = Membrane permeability at pH 7.4 by PAMPA assay; type: ADME; details: read-out: permeability
How it was run: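 Parallel artificial membrane permeability assay run at pH 7.4. Effective permeability Pe reported in 10^-6 cm/s as the median of three tests.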

[2] = test system: Blood; assay: Antiinflammatory activity in BALB/c mouse whole blood assessed as inhibition of LPS-induced TNFalpha production by ELISA; type: functional, tissue-based
How it was run: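 Mouse whole blood cell suspension stimulated with LPS (medium-only control), incubated 4 h at 37 °C in 5% CO2. Plasma then separated by centrifugation at 4 °C and TNFα measured by ELISA. IC50 derived.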

[3] = molecular target: T1, Inhibitor of nuclear factor kappa-B kinase subunit beta (Homo sapiens, UniProt O14920); assay: Inhibition of purified His-tagged IKK-beta after 15 mins
T1 sequence (O14920 whole entry): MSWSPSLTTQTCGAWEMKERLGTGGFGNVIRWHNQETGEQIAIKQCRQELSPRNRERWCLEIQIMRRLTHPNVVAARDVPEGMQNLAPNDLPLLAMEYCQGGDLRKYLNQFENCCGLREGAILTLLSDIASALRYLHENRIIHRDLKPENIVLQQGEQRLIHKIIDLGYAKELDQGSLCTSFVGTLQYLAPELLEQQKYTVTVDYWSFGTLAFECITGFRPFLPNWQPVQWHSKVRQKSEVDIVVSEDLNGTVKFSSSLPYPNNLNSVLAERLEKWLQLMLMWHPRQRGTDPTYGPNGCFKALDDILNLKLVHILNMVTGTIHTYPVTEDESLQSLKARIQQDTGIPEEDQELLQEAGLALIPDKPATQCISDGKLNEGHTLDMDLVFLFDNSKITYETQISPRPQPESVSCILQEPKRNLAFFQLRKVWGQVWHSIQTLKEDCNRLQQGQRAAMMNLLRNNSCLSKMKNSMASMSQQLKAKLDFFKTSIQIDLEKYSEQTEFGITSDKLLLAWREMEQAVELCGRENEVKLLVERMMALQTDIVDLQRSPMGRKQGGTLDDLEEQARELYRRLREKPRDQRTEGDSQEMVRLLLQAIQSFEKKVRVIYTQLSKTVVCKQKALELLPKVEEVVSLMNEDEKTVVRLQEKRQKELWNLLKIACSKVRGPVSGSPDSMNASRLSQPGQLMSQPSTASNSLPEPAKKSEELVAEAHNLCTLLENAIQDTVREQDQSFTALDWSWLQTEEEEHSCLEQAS

[4] = molecular target: Serine/threonine-protein kinase D3 (Homo sapiens) (UniProt O94806); assay: Inhibition of PKD3 at 0.2 uM
[5] = Metabolic stability of the compound in mouse liver microsomes assessed as compound remaining at 1 uM after 30 mins; type: ADME, Microsome; details: read-out: Stability
How it was run: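 Compound at 1 μM incubated 30 min with mouse liver microsomes at 0.1 mg/ml protein. Percent of parent compound remaining reported.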

[6] = test system: Plasma; assay: Plasma concentration in BALB/c mouse at 30 mg/kg, po after 90 mins; type: ADME, organism-based; set-up: dose 30 mg/kg
How it was run: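 Plasma concentration of compound in mice measured 90 min after a 30 mg/kg oral dose.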

[7] = test system: Mus musculus; assay: Antiinflammatory activity in BALB/c mouse assessed as inhibition of LPS-induced TNFalpha production at 30 mg/kg, po after 1 hr by ELISA; type: functional
How it was run: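 Male BALB/c mice (7–12 weeks old) dosed orally, vehicle 0.5% methyl cellulose. LPS 0.02 mg/kg in saline given i.v. 30 min after dosing. Plasma separated at 4 °C, stored at −20 °C, and TNFα quantified by ELISA. Percent inhibition recorded.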

[8] = molecular target: Tyrosine-protein kinase JAK2 (Homo sapiens) (UniProt O60674); assay: Inhibition of JAK2 at 10 uM
[9] = molecular target: ALK tyrosine kinase receptor (Homo sapiens) (UniProt Q9UM73); assay: Inhibition of ALK at 10 uM
[10] = molecular target: T2, Serine/threonine-protein kinase D2 (Homo sapiens) (UniProt Q9BZL6); assay: Inhibition of PKD2 at 10 uM
T2 sequence (whole entry): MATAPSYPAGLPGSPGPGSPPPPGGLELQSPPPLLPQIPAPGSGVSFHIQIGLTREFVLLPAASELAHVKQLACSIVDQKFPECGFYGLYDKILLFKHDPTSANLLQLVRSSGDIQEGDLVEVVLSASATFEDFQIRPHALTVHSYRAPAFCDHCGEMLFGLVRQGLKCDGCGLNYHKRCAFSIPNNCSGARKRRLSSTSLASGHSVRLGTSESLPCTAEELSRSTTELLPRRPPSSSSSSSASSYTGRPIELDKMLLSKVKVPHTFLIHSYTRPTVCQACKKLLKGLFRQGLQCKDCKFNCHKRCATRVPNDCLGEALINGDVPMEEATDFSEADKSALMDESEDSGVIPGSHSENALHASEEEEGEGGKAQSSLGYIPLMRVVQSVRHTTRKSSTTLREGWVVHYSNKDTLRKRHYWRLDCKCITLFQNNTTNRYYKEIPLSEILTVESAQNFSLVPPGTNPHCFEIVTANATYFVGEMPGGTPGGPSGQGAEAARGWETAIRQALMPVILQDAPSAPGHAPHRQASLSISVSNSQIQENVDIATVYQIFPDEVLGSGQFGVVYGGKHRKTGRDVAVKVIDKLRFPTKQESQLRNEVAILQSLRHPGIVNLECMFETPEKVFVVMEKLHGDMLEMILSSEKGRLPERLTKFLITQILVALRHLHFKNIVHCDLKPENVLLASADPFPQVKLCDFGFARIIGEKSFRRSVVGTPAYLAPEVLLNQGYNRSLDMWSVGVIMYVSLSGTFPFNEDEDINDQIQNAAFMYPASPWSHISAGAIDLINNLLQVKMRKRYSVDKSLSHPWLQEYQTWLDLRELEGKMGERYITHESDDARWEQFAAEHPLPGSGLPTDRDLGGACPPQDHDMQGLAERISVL

Tyrosine-protein kinase JAK2 (Homo sapiens), sequence (O60674 whole entry): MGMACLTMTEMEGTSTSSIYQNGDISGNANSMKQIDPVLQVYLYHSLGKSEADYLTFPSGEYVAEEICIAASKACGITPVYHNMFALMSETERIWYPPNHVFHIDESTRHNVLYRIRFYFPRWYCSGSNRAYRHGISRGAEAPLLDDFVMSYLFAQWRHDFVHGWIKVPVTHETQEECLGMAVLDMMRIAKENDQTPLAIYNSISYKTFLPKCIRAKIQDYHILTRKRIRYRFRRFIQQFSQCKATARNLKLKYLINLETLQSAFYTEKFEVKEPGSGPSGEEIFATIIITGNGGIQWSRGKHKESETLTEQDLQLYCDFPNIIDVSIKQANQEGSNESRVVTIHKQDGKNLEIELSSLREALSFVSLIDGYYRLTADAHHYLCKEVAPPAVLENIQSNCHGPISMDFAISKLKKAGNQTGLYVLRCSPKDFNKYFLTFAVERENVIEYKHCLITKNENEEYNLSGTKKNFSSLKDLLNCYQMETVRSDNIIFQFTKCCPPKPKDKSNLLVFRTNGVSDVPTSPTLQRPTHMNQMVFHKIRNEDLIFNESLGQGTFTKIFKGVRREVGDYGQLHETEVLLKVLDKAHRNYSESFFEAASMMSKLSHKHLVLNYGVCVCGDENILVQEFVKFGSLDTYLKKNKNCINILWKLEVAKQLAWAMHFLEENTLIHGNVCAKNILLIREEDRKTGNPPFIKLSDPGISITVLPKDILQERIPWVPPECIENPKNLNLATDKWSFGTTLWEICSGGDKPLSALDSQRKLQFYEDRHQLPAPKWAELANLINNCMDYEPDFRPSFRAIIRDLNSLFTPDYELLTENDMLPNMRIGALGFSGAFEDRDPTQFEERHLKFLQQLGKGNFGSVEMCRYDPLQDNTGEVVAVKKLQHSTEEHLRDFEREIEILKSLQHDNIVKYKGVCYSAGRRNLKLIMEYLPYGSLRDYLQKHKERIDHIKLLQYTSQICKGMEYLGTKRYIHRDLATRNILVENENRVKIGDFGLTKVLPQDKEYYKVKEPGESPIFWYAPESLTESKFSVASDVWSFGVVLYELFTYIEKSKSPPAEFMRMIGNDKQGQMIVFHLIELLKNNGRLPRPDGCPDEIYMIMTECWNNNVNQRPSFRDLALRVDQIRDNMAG
ALK tyrosine kinase receptor (Homo sapiens), sequence (Q9UM73 19-1620 limits assumed): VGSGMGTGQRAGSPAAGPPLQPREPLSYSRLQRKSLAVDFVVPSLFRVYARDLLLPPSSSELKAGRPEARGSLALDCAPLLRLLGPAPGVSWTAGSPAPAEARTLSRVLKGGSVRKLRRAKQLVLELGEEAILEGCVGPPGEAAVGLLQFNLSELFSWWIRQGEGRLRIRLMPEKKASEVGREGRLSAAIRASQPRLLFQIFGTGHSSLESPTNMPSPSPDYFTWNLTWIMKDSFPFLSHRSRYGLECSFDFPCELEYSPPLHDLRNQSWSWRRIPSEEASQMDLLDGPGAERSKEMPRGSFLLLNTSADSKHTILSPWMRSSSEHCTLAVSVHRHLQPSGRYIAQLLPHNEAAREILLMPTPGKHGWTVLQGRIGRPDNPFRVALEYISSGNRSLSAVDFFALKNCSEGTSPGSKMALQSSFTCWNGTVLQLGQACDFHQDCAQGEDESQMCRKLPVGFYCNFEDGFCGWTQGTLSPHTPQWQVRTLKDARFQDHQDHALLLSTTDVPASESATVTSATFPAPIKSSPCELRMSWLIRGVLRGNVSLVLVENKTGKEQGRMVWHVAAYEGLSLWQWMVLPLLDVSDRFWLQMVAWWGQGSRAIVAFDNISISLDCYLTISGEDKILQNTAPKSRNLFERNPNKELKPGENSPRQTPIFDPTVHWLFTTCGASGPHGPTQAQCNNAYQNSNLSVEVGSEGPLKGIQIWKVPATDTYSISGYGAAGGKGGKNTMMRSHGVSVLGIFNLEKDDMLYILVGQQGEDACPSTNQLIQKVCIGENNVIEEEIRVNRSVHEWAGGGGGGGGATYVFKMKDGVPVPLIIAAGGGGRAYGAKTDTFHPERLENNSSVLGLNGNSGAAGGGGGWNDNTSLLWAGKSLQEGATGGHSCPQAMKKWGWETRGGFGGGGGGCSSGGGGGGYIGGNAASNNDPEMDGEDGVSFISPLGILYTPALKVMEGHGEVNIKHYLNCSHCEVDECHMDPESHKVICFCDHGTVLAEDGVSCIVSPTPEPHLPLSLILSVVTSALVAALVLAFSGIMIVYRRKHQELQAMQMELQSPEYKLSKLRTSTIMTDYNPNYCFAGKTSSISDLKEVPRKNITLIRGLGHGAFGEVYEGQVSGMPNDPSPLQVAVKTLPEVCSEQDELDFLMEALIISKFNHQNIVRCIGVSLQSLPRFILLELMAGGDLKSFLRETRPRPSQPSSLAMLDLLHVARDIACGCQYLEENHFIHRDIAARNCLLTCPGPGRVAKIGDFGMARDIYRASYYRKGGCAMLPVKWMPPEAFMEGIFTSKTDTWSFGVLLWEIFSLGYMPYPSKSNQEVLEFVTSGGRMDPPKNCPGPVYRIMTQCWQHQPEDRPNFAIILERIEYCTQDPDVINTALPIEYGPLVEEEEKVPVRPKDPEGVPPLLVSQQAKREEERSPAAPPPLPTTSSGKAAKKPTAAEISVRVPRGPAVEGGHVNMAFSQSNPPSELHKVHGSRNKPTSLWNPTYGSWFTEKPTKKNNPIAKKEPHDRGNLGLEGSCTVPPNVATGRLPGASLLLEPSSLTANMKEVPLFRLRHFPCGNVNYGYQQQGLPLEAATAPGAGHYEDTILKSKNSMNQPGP
Serine/threonine-protein kinase D3 (Homo sapiens), sequence (O94806 whole entry, looked up): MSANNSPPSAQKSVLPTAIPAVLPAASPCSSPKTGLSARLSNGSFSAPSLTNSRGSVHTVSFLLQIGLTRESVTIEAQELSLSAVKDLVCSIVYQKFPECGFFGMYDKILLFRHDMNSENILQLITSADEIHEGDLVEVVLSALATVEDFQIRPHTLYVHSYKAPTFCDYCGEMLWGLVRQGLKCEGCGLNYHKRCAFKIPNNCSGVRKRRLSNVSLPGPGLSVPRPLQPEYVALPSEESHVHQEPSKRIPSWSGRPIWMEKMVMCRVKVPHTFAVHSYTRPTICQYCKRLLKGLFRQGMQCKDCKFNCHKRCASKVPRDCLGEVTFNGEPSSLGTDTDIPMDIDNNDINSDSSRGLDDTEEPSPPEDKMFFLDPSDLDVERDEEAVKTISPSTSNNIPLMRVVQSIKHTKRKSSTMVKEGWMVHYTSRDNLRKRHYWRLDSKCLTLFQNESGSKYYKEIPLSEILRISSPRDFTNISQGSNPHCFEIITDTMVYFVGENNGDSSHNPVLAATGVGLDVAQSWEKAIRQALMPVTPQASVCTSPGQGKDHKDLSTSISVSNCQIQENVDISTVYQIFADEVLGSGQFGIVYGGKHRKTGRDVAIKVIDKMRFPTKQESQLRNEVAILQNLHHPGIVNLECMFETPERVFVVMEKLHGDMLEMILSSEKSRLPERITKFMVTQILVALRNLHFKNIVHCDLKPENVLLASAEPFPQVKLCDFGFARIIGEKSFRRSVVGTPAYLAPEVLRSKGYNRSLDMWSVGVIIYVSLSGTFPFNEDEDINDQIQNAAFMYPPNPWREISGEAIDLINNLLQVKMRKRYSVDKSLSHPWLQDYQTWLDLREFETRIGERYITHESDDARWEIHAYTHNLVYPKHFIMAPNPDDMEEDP

Papp [1] | IC50 [2] | IC50 [3] | inhibition [4] | remaining at 0.5 h, 1 µM [5] | inhibition [8] | inhibition [9] | inhibition [10] | Structure (SMILES) | Cp [6] | inhibition in vivo at 30 mg/kg [7] | inhibition [7]
14 ×10⁻⁶ cm/s | 3900 nM | 110 nM |  |  |  |  |  | O=C(O)CN(C[C@@H]1C[C@@H](F)CN1)C(=O)c1ccc(-c2cnc3ccc(NCC4CC4)nn23)cc1 |  |  | 
15 ×10⁻⁶ cm/s | 680 nM | 15 nM |  |  |  |  |  | O=C(c1ccc(-c2cnc3ccc(NCC4CC4)nn23)cc1)N(CCO)C[C@@H]1C[C@@H](F)CN1 |  |  | 
< 2 ×10⁻⁶ cm/s | 2700 nM | 71 nM |  |  |  |  |  | CO[C@H]1CN[C@H](CNC(=O)c2ccc(-c3cnc4ccc(NCC5CC5)nn34)cc2)C1 |  |  | 
36 ×10⁻⁶ cm/s | 570 nM | 22 nM | 80% |  |  |  |  | O=C(NC[C@@H]1C[C@@H](F)CN1)c1ccc(-c2cnc3ccc(NCC4CC4)nn23)cc1 |  |  | 
< 2 ×10⁻⁶ cm/s | 2700 nM | 15 nM |  |  |  |  |  | CC(=O)Nc1ccc(CN(C[C@@H]2C[C@@H](F)CN2)C(=O)c2ccc(-c3cnc4ccc(NCC5CC5)nn34)cc2)cc1 |  |  | 
> 50 ×10⁻⁶ cm/s | 800 nM |  |  | 71% |  |  |  | CN(C)CCNC(=O)c1ccc(-c2cnc3ccc(NCC4CC4)nn23)cc1 | 0.39 µg/mL | 10% | 
> 50 ×10⁻⁶ cm/s | 170 nM | 16 nM |  | 33% |  |  |  | CCCN(C[C@@H]1C[C@@H](F)CN1)C(=O)c1ccc(-c2cnc3ccc(NCC4CC4)nn23)cc1 | 0.16 µg/mL | 52% | 
 |  | 7300 nM |  |  |  |  |  | O=C(c1ccc(-c2cnc3ccc(NCC4CC4)nn23)cc1)N(C[C@@H]1C[C@@H](F)CN1)c1ccccc1 |  |  | 
> 50 ×10⁻⁶ cm/s | 950 nM | 13 nM |  |  |  |  |  | O=C(c1ccc(-c2cnc3ccc(NCC4CC4)nn23)cc1)N(C/C=C/c1ccccc1)C[C@@H]1C[C@@H](F)CN1 |  |  | 
 | 1200 nM | 21 nM |  |  |  |  |  | O=C(NC[C@H]1NCC[C@@H]1F)c1ccc(-c2cnc3ccc(NCC4CC4)nn23)cc1 |  |  | 
> 50 ×10⁻⁶ cm/s | 590 nM | 17 nM |  | 7% |  |  |  | O=C(c1ccc(-c2cnc3ccc(NCC4CC4)nn23)cc1)N(Cc1cccc(Cl)c1)C[C@@H]1C[C@@H](F)CN1 | 0.12 µg/mL | 40% | 
6.5 ×10⁻⁶ cm/s | 2100 nM | 23 nM |  |  |  |  |  | CO[C@H]1CCN[C@@H]1CNC(=O)c1ccc(-c2cnc3ccc(NCC4CC4)nn23)cc1 |  |  | 
6.1 ×10⁻⁶ cm/s | 1900 nM | 97 nM |  |  |  |  |  | CN(C[C@@H]1CCCN1)C(=O)c1ccc(-c2cnc3ccc(NCC4CC4)nn23)cc1 |  |  | 
42 ×10⁻⁶ cm/s | 230 nM | 18 nM |  | 33% |  |  |  | CCN(C[C@@H]1C[C@@H](F)CN1)C(=O)c1ccc(-c2cnc3ccc(NCC4CC4)nn23)cc1 | 0.15 µg/mL | 32% | 
< 2 ×10⁻⁶ cm/s | 6800 nM |  |  | 77% | > 90% | > 90% | > 90% | O=C(NC[C@@H]1CCCN1)c1ccc(-c2cnc3ccc(NCC4CC4)nn23)cc1 | 0.0075 µg/mL |  | inactive
39 ×10⁻⁶ cm/s | 1200 nM | 17 nM |  | 28% |  |  |  | O=C(c1ccc(-c2cnc3ccc(NCC4CC4)nn23)cc1)N(Cc1ccc(Cl)cc1)C[C@@H]1C[C@@H](F)CN1 | 0.45 µg/mL | 61% | 
> 50 ×10⁻⁶ cm/s | 480 nM | 42 nM |  | 50% |  |  |  | CN(C[C@@H]1C[C@@H](F)CN1)C(=O)c1ccc(-c2cnc3ccc(NCC4CC4)nn23)cc1 | 0.34 µg/mL | 26% | 
> 50 ×10⁻⁶ cm/s | 400 nM | 12 nM |  |  |  |  |  | O=C(c1ccc(-c2cnc3ccc(NCC4CC4)nn23)cc1)N(Cc1ccccc1)C[C@@H]1C[C@@H](F)CN1 |  |  | 
< 2 ×10⁻⁶ cm/s | > 10000 nM | 17 nM |  |  |  |  |  | O=C(O)c1ccc(CN(C[C@@H]2C[C@@H](F)CN2)C(=O)c2ccc(-c3cnc4ccc(NCC5CC5)nn34)cc2)cc1 |  |  | 
